The subject of series [1] is PC-3. Kind of series: Geno-toxicity in human PC3 cells assessed as induction of DNA damage at 2.5 to 10 uM after 24 hrs in absence of NAC by alkaline comet assay. The class given is functional, cell-based. An outline of the steps: (§1)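 Alkaline comet assay after 24 h at 2.5, 5 and 10 µM, with or without 24 h pretreatment with 5 mM NAC. Cells were trypsinized and embedded in 0.75% low-melting agarose, then lysed at pH 10, 4 °C, ≥1 h. DNA was unwound 20 min at pH >13 and electrophoresed 20 min at 25 V, 300 mA (0.86 V/cm), then stained with ethidium bromide. 100 cells (2 slides) were scored in classes 0–4 for a damage index. Mean ± SEM, three independent experiments in triplicate.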

The subject of series [2] is L929. Kind of series: Cytotoxicity against mouse L929 cells after 24 hrs in presence of GSH-OEt by MTT assay. The class given is cell-based. As to conditions: L929, 24 h. A digest of the protocol:
(§2)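 24 h MTT exposure (0.04–40.92 µM in 0.1% DMSO), with or without co-treatment with GSH ethyl ester (15 mM) to gauge the ROS contribution. MTT was 0.5 mg/mL for 3 h, with formazan dissolved in DMSO and absorbance at 595 nm expressed as % of control. Triplicate, repeated at least three times.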
On the technique in general: Tetrazolium dyes change colour on reduction, which living cells bring about.

The test system of series [3] is PC-3. Description: Induction of lipid peroxidation in human PC3 cells assessed as increase in MDA levels at 2.5 to 10 uM after 24 hrs in absence of NAC by TBARS assay. Format: functional, cell-based. A digest of the protocol: (§3)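 TBARS: cells were exposed 24 h, with or without 24 h prior 5 mM NAC, and lysed in Tris-HCl. Lysate was heated with TCA/0.25 M HCl and 6.7 mg/mL TBA for 15 min at 100 °C, centrifuged, and read at 532 nm. Hydrolyzed tetramethoxypropane served as standard, with values normalized to protein. H2O2 (10 µM) was the positive control. Three independent experiments in triplicate; ANOVA/Tukey.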

Series [4] relates to SF-295. Description: Induction of oxidative stress in human SF295 cells assessed as total GSH levels at 5 uM after 24 hrs by spectrophotometric analysis (reference value: 3.16 +/- 0.21 microg/mg). Format: functional.
Series [5] has as its system L929. Kind of series: Induction of oxidative stress in mouse L929 cells assessed as total intracellular thiol levels at 5 uM treated 24 hrs post NAC addition measured after 24 hrs by spectrophotometric analysis (reference value: 4.87 +/- 0.25 microg/mg). As to conditions: l929, 24 h. Format: cell-based.
In series [6] the test system is HCT-116. Kind of series: Induction of oxidative stress in human HCT116 cells assessed as total GSH levels at 5 uM treated 24 hrs post NAC addition measured after 24 hrs by spectrophotometric analysis (reference value: 3.74 +/- 0.55 microg/mg). The class given is functional.
In series [7] the test system is PC-3. Kind of series: Geno-toxicity in human PC3 cells assessed as induction of DNA damage at 2.5 to 10 uM treated 24 hrs post NAC addition measured after 24 hrs by alkaline comet assay. Format: functional, cell-based. A digest of the protocol:
as §1

The test system of series [8] is L929. Kind of series: Induction of lipid peroxidation in mouse L929 cells assessed as increase in MDA levels at 2.5 to 10 uM treated 24 hrs post NAC addition measured after 24 hrs by TBARS assay. Format: cell-based. The following applies: l929, 24 h. An outline of the steps:
as §3

Series [9] concerns PC-3. Description: Induction of oxidative stress in human PC3 cells assessed as total GSSG levels at 5 uM after 24 hrs by spectrophotometric analysis (reference value: 1.11 +/- 0.12 microg/mg). The class given is functional.
A short description of series [10]: Selectivity index, ratio of IC50 for mouse L929 cells to IC50 for human SF295 cells. The class given is functional. A digest of the protocol: (§4)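 Selectivity index is the ratio of the IC50 in a non-cancer murine line (V79 or L929) to the IC50 in the cancer line. […] MTT was 0.5 mg/mL for 3 h, formazan dissolved in DMSO and read at 595 nm as % of control. IC50s were derived by nonlinear regression; triplicate, at least three repeats.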

Series [11] can be described thus: Drug uptake in lysosomes of human PC3 cells at 5 uM after 10 mins by LysoTracker Red dye-based confocal microscopic analysis. Format: ADME, cell-based. As to conditions: pc-3, 10 min. A digest of the protocol:
(§5)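 PC3 cells were grown in DMEM with 10% FBS, antibiotics and 2 mM L-glutamine at 37 °C, 5% CO2. Cells were incubated with compound (5 µM) plus LysoTracker Red or MitoTracker Red for 10 min at 37 °C. Live cells were imaged in phenol red-free DMEM by confocal microscopy with a 40X oil objective, exciting at 488 nm (compound) and 543 nm (tracker dyes).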

Series [12] in a line: Selective index, ratio of IC50 for mouse L929 cells to IC50 for human SW620 cells. A digest of the protocol:
as §4

For series [13], the system named is L929. Description: Geno-toxicity in mouse L929 cells assessed as induction of DNA damage at 2.5 to 10 uM treated 24 hrs post NAC addition measured after 24 hrs by alkaline comet assay. Format: cell-based. The following applies: l929, 24 h. An outline of the steps: as §1
A short description of series [14]: Selective index, ratio of IC50 for chinese hamster V79 cells to IC50 for human SF295 cells. An outline of the steps: as §4
Series [15] deals with SF-295. Description: Induction of oxidative stress in human SF295 cells assessed as total GSH levels at 5 uM treated 24 hrs post NAC addition measured after 24 hrs by spectrophotometric analysis (reference value: 3.16 +/- 0.21 microg/mg). The class given is functional. An outline of the steps: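 Cells were pretreated 24 h with 5 mM NAC, then exposed 24 h to test compound at 5 µM. Controls received 0.1% DMSO. Extracts were prepared by sonication and HClO4 precipitation, then neutralized with KOH. Total glutathione was read by DTNB/glutathione reductase/NADPH rate at 412 nm. GSSG was measured after 4-vinylpyridine (0.1%, 1 h, RT) and GSH derived by difference. Values are normalized to protein, triplicates, three independent runs.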

For series [16], the system named is HCT-116. Description: Antiproliferative activity against human HCT116 cells after 72 hrs by MTT assay. Format: functional, cell-based. The following applies: HCT-116, 72 h. An outline of the steps: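 MTT reduction: cancer lines plated at 0.7×10^5 to 0.3×10^6 cells/well, V79 and L929 fibroblasts at 0.5×10^5 cells/well. Compounds in DMSO (0.1%) were given for 24 h at 0.04–40.92 µM or 72 h at 0.04–8.19 µM. Fresh medium with 0.5 mg/mL MTT was added for 3 h, then formazan was dissolved in DMSO and read at 595 nm as % of control. IC50 came from nonlinear regression with 95% CI. Doxorubicin (0.001–1.06 µM) was the positive control. Triplicate, ≥3 repeats.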

For series [17], the system named is HCT-116. Kind of series: Induction of oxidative stress in human HCT116 cells assessed as GSH to GSSG ratio at 5 uM after 24 hrs by spectrophotometric analysis (reference value: 3.09 +/- 0.33 microg/mg). The class given is functional.
Series [18] in a line: Selective index, ratio of IC50 for chinese hamster V79 cells to IC50 for human MDA-MB-435 cells. An outline of the steps:
as §4

Series [19] concerns L929. Description: Induction of oxidative stress in mouse L929 cells assessed as GSH to GSSG ratio at 5 uM after 24 hrs by spectrophotometric analysis (reference value: 3.55 +/- 0.51 microg/mg). The class given is cell-based. As to conditions: l929, 24 h.
In series [20] the test system is HCT-116. Description: Cytotoxicity against human HCT116 cells after 24 hrs in absence of GSH-OEt by MTT assay. As to conditions: HCT-116, 24 h. The class given is functional, cell-based. An outline of the steps:
as §2

Series [21] concerns L929. Description: Geno-toxicity in mouse L929 cells assessed as induction of DNA damage at 2.5 to 10 uM after 24 hrs in absence of NAC by alkaline comet assay. Format: cell-based. As to conditions: l929, 24 h. An outline of the steps: as §1
A short description of series [22]: Drug uptake in mitochondria of human PC3 cells at 5 uM after 10 mins by MitoTracker Red dye-based confocal microscopic analysis. The following applies: pc-3, 10 min. Format: ADME, cell-based. A digest of the protocol: as §5

By IC50 is commonly meant the concentration needed to halve the response being measured.

Activity calls are given as the source filed them. No cut-off for these calls is given here.

`CC1(C)OC2=C(C(=O)C(=O)c3ccccc32)C1n1cc(CNC2=[N+]3C(=C(c4ccccc4)c4ccc(Cl)n4[B-]3(F)F)C=C2)nn1` (configuration not stated): the outcome in the series on PC-3 [1], in the series on PC-3 [3] and in the series with PC-3 [7] was Active. Further, the IC50 in the series on L929 [2] worked out at 12.4 µM; with HCT-116 [16] it was 0.32 µM; in the series with HCT-116 [20], 5.28 µM. Besides, the Activity was 1.31 µg/mg in the series with SF-295 [4]; 5.21 µg/mg in the series with L929 [5]; 3.71 µg/mg in the series on HCT-116 [6]; “Non-Toxic” in the series on L929 [8]; 2.16 µg/mg with PC-3 [9]; “Toxic” with L929 [13]. Further, the Activity was 3.47 µg/mg in the series with SF-295 [15], 0.56 µg/mg in the series on HCT-116 [17], 0.33 with L929 [19] and “Toxic” in the series with L929 [21]. Besides, the “Ratio IC50” value in series [10] was found to be 3; in series [12], 1.4; in series [14], 2.3; in series [18], 0.8. For the same compound, the Drug uptake result in [11] and in series [22] was “Metabolite_Notdetected” in each case.

Source of the values: ChEMBL document CHEMBL4043182, “On the synthesis of quinone-based BODIPY hybrids: New insights on antitumor activity and mechanism of action in cancer cells” (Bioorg Med Chem Lett, 2017).
